# Bioassay records deposited in PubChem BioAssay by Broad Institute.
# PfHsp90 set2: reduces growth (ATP signal) of yeast expressing P. falciparum Hsp90; inhibition, % at 9.4 µM; S. cerevisiae expressing PfHsp90, BacTiter-Glo ATP, 48 h; yeast lacking PDR1 and PDR3 efflux regulators; 310,000 tested, 0.32% active; AID 504621;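 active = every replicate shows inhibition above about 80%, whatever the replicate mean, limit read from the data; inconclusive = mean inhibition reaches the set limit but some replicate falls short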;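 note: 0% = DMSO neutral controls and 100% = 20 µM radicicol positive controls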
# DENV2 CPE: protects cells from dengue virus 2 cytopathic effect | DENV2-infected cells, cytopathic effect rescue, plate reader | CPE inhibition, % at 9.99 µM | 350,000 tested, 1.7% active | AID 651640; in the data active = CPE inhibition above about 20%, passing the limit was not always enough; inconclusive = no clear call, values can overlap the other calls; tested in BHK-21 cells;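 note: 0% = median of neutral control wells and 100% = median of positive control wells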
# MLL AF4-AF9 inh: MLL-AF4/AF9 protein interaction inhibition. P42568. AlphaScreen, biotin-AF4 peptide binding to FLAG-AF9. inhibition, % at 10 µM. 350,000 tested, 0.47% active;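 active = every replicate reaching a set inhibition limit, whatever the replicate mean, cut at about 25% in these data; inconclusive = mean inhibition reaches that limit but some replicates miss it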;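 note: 0% = plate neutral control median and 100% = total signal loss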
# Target sequence (P42568 whole entry, looked up): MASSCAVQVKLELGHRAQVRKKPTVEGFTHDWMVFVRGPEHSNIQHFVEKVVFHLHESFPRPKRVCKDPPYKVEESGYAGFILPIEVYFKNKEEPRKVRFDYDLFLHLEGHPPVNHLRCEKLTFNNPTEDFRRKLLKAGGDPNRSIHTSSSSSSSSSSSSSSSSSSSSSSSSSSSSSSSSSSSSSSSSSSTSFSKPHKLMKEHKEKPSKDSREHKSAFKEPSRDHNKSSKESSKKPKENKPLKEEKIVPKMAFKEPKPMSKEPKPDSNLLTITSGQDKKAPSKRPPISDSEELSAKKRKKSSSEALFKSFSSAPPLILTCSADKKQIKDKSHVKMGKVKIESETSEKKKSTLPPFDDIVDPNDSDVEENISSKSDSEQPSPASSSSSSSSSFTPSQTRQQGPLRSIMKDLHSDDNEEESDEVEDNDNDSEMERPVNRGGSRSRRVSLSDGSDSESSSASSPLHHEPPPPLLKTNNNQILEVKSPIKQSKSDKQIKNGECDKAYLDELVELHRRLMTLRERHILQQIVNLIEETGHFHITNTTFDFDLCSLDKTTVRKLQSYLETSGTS
# rRNA inh HTS: inhibits bacterial ribosomal RNA function over humanized ribosomes | E. coli WT GFP vs humanized-ribosome RFP mutants, fluorescence, 24 h; stronger effect = lower value; DMSO median 0, no signal -100 | 350,000 tested, 1.6% active | GFP signal change (wild-type ribosome), % (no concentration beside the values) | AID 720706;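 active = significant combined selectivity score with lowered wild-type GFP, culture density cut under 30%, mutant RFP and density less affected; inactive = any of these conditions unmet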
# Cneo AK release: causes C. neoformans cell lysis; adenylate kinase release luminescence, 4 h; normalised: neutral wells 0, clomiphene wells 100; 360,000 tested, 0.2% active; AID 651654; lysis activity, % at 15 µM;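 active = mean lysis activity across replicates of at least 80%, whatever share of replicates individually reach that level; inactive = mean lysis activity below 80%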
#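 Assay system: C. neoformans cells. Amount: yeast cell density of 5 × 10^6 cells/mL. Technique: AK luminescence. Buffer or medium: YPD. Times: static 4 h at 37 °C with compound, 1 h detection. Dosing: single-point compound dose. Read-out: lysis from increased AK signal.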
# S100A4 MyoIIA: S100A4-myosin IIA interaction inhibition; AID 652163; 360,000 tested, 0.14% active; inhibition, % at 10.7 µM; P26447; S100A4/TAMRA-MyoIIA peptide fluorescence polarization;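 active = mean inhibition of at least 70% across replicates, with every replicate also reaching that level; inconclusive = mean inhibition reaches 70% but some replicates fall short; inactive = mean inhibition below 70%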
# Target sequence (P26447 whole entry, looked up): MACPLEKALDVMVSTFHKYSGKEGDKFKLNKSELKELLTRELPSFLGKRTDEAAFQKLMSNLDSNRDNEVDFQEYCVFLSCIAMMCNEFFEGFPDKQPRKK
#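 Material: human S100A4 monomer with TAMRA-labelled myosin IIA peptide; buffer or medium: HEPES pH 7.2 with CaCl2, KCl, NaCl, DTT, Triton; compound dosing: one concentration per compound; schedule: 5 min incubation before reading; benchmarks: neutral control DMSO, positive control TFP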
# Starred values were filed as active, the others as inactive; ? = inconclusive; . = no result given; ! = not active in a repeat. Shown are actives, neighbours in structure and some others; about 3.2% of the full set was active somewhere.
SMILES,PfHsp90 set2,DENV2 CPE,MLL AF4-AF9 inh,rRNA inh HTS,Cneo AK release,S100A4 MyoIIA
C[C@@H]1CCCCO[C@H](CN(C)C(=O)c2ccccc2)[C@@H](C)CN([C@H](C)CO)C(=O)c2cc(NC(=O)CCC(F)(F)F)ccc2O1,.,-9.9,-7.4,2.0,-5.5,7.9
COC(=O)C[C@H]1CC[C@H]2[C@H](COc3ccc(NC(=O)c4ccccc4OC)cc3C(=O)N2C)O1,.,3.3,.,-3.9,6.2,.
O=C(c1ccncc1)N1C[C@H]2[C@@H](c3ccccc31)[C@H](CO)N2C(=O)c1ccccc1F,.,43.4*,0.6,5.0,45.9,4.2
CC(=O)N(C)C[C@H]1Oc2ncc(C#Cc3ccccn3)cc2C(=O)N([C@H](C)CO)C[C@H]1C,.,6.8,-9.1,6.0,-3.6,12.1
COc1ccc(C2C(C(C)=O)=C(O)C(=O)N2c2ccc(C)cc2)cc1 (configuration not stated),12.5,0.8,-3.0,-24.0*,-2.0,-4.9
Nc1[nH]c(C(=O)c2ccc(Br)cc2)c(-c2ccc(Br)cc2)c1C(=O)NCCc1c[nH]c2ccccc12,.,3.1,-4.5,-4.4,.,34.0
COc1cccc(NC(=O)Nc2ccc3c(c2)C(=O)N(C)[C@H]2CC[C@H](CC(=O)O)O[C@@H]2CO3)c1,.,1.5,.,2.7,-3.0,.
COc1ccc2c(c1)[nH]c1c(Cl)ncnc12,8.2,-0.5,-1.5,-7.5,.,-2.5
Cn1c(=O)c(Nc2ccc(O)cc2)c2c3c(cccc31)C(=O)c1ccccc1-2,-3.6,-5.6,29.3*,-12.0,.,-2.2
COc1ccc2c3c(n(C)c2c1)[C@H](CO)NCC31CN(Cc2ccc(-c3ccccn3)cc2)C1,.,-4.5,46.5*,0.1,.,-5.1
O=C(C[C@@H]1C[C@H]2c3cc(NC(=O)CC4CC4)ccc3O[C@H]2[C@@H](CO)O1)NCc1cccc(F)c1,.,-0.9,0.1,0.5,2.6,-8.1
O=C(Nc1ccccc1)N1CCCCN2[C@H](C1)[C@@H](c1ccc(-c3ccccc3F)cc1)[C@@H]2CO,.,33.0*,-1.4,-35.4,49.3,6.4
C[C@@H]1CN([C@H](C)CO)S(=O)(=O)c2ccc(C#Cc3ccccc3F)cc2O[C@@H]1CN(C)CC1CC1,.,10.5,6.2,-1.1,18.0,-2.8
O=C(Nc1ccccc1)N1CCCCN2[C@H](CO)[C@@H](c3ccc(-c4ccccc4F)cc3)[C@@H]2C1,.,10.0,-1.7,-54.0,7.7,0.9
CN(CCC#N)C(=O)COC(=O)C1c2ccccc2Oc2ccccc21,-114.7,13.2,-2.1,-4.2,2.3,-0.8
C[C@@H]1CCCCO[C@H](CN(C)S(=O)(=O)c2cccs2)[C@@H](C)CN([C@@H](C)CO)C(=O)c2cc(NC(=O)c3ccccc3)ccc2O1,.,22.8*,.,2.8,-0.8,.
Cc1ccc(Sc2nc(C)c([N+](=O)[O-])c(C)c2C#N)cc1,.,28.9*,-1.7,-13.1,-1.8,-0.1
C[C@H]1CN([C@@H](C)CO)C(=O)c2cccc(NS(C)(=O)=O)c2O[C@H]1CN(C)S(=O)(=O)c1ccccc1,.,-0.5,-4.5,5.6,0.0,-0.9
CCOC(=O)C1CSCCS(=O)(=O)N1Cc1ccc(Br)cc1 (configuration not stated),.,-2.4,-3.9,-3.8,.,-4.1
COc1cccc(S(=O)(=O)N(C)C[C@@H]2Oc3cc(C#CCC(C)C)ccc3S(=O)(=O)N([C@H](C)CO)C[C@H]2C)c1,.,10.0,0.3,4.4,2.0,5.5
CO[C@H]1CN(C)C(=O)c2cc(NC(=O)C3CCCC3)ccc2OC[C@@H](C)N(CC2CC2)C[C@H]1C,.,0.2,0.9,3.4,-1.1,10.8
COc1ccc2c3c(n(C)c2c1)[C@H](CO)N(C(=O)CC1CC1)CC31CCN(C(=O)NC(C)C)CC1,.,-5.7,-2.1,-3.0,.,8.0
C[C@@H]1CN([C@H](C)CO)C(=O)c2cc(NC(=O)Nc3cccc4ccccc34)ccc2O[C@@H](C)CCCCO[C@@H]1CN(C)Cc1ccc2c(c1)OCO2,.,-20.1,.,-1.0,83.6*,.
COc1cccc(CNC(=O)[C@H]2CCCN2C(=O)C2CCCN2C(=O)c2ccc(OC)c(F)c2)c1 (some centres not stated),.,27.7*,.,23.9,.,2.4
c1cc(-c2ccc(C3[C@H]4CNC[C@@H]3N4CC3CCCCC3)cc2)ccn1 (some centres not stated),.,45.9*!,29.3*,0.5,.,-4.7
SMILES,PfHsp90 set2,DENV2 CPE,MLL AF4-AF9 inh,rRNA inh HTS,Cneo AK release,S100A4 MyoIIA
O=c1c2ccccc2c(C=NCCCN2CCOCC2)c(O)n1Cc1ccc2c(c1)OCO2,4.6,-0.4,19.9,-28.9*,.,-0.4
Cc1ccc(Cc2c(C)nc3nc(SCC(=O)NCCCN4CCCCCC4)nn3c2C)cc1,.,-2.1,32.7*,-0.2,.,0.1
Cc1noc(C)c1NC(=O)N(C)C[C@@H]1Oc2ccc(NC(=O)NC3CCCCC3)cc2C(=O)N([C@@H](C)CO)C[C@@H]1C,.,34.3*,-3.4,0.6,1.0,1.0
COC(=O)C[C@H]1CC[C@H]2[C@H](COc3ccc(NC(=O)Nc4cccc(C)c4)cc3C(=O)N2C)O1,.,-2.2,5.9,-3.2,-2.5,-1.4
O=C(CC1CC1)Nc1ccc2c(c1)[C@@H]1C[C@@H](CC(=O)NC3CCCC3)O[C@H](CO)[C@@H]1O2,.,-5.7,-0.3,1.5,3.5,-3.6
O=C(Nc1nc(-c2ccccc2)cs1)c1ccccc1F,-29.3,-3.8,-0.5,-19.6*,-1.1,-2.0
O=C(COC(=O)c1ccccc1Cl)NCCC1=CCCCC1,-19.6,-0.6,-3.9,-21.4*,.,-0.4
COc1ccc2c3c(n(C)c2c1)[C@@H](CO)N(C(=O)C1CC1)CC31CN(Cc2cccc(F)c2)C1,.,-0.2,.,-4.5,.,12.3
COCC(=O)N1CC2(CN(C(=O)NC(C)C)C2)c2c(n(C)c3cc(OC)ccc23)[C@@H]1CO,.,25.8*,-4.4,0.9,.,.
